Assay results pooled from the literature.
Each line is one published result; the experiments were not run side by side.
Target: Serine/threonine-protein kinase SBK1 (SBK1, Homo sapiens, UniProt Q52WX2)

O=S(=O)(NC1CCC(c2cc(F)ccc2F)(S(=O)(=O)c2ccc(Cl)cc2)CC1)C(F)(F)F (stereo not shown)  remaining binding (cell-free assay; competition with immobilised ligand; 1 µM): 75%
O=C(NCCCN1CCOCC1)c1ccc(Nc2ncc(Cl)c(-c3ccc(Cl)s3)n2)cc1  remaining binding (binding; competition with immobilised ligand; 1 µM): 52%
CCCCN(CCCC)C(=O)CN1C[C@H](c2cc(OC)c3c(c2)OCO3)[C@@H](C(=O)O)[C@@H]1CC(C)(C)CCC  remaining binding (cell-free assay; competition with immobilised ligand; 1 µM): 76.5%
O=C(NCC1CCOCC1)c1n[nH]cc1NC(=O)c1c(F)cccc1F  remaining binding (binding; competition with immobilised ligand; 1 µM): 70%
CN(CCCC(F)(F)F)c1nccc(-c2cnn3ncccc23)n1  remaining binding (binding; 1 µM): 85%
O=C(NCCCN1CCOCC1)c1ccc(Nc2nccc(-c3cc4ccccc4s3)n2)cc1  remaining binding (binding; competition with immobilised ligand; 1 µM): 71%
N[C@H]1CCN(c2nccc(-c3cnn4ncccc34)n2)C1  remaining binding (binding; 1 µM): 83%
O=C(c1ccc(Nc2ncc(Cl)c(-c3ccc(Cl)s3)n2)cc1)N1CCC(N2CCCC2)CC1  remaining binding (binding; competition with immobilised ligand; 1 µM): 48%
CN(C)c1ncc(F)c(-c2cnn3ncccc23)n1  remaining binding (binding; 1 µM): 66%
O=C(NCc1ncc(C(F)(F)F)cc1Cl)c1ccc2c(c1)C1(CCS(=O)(=O)CC1)[C@H](C1CC1)N2S(=O)(=O)c1ccc(F)cc1  remaining binding (cell-free assay; competition with immobilised ligand; 1 µM): 97%
COc1ncc2cc3ccccc3nc2c1C#N  remaining binding (cell-free assay; competition with immobilised ligand; 5 µM): 82%
CCN1CCN(Cc2ccc(C(=O)Nc3ccc(C)c(Oc4ccc5c(c4)CC(=O)N5)c3)cc2C(F)(F)F)CC1  remaining binding (binding; competition with immobilised ligand; 1 µM): 76%
F[C@@H]1CCN(c2nccc(-c3cnn4ncccc34)n2)C1  remaining binding (binding; 1 µM): 100%
C[C@H](c1cccc(C#N)c1)n1cc(Cl)cc(C(N)=O)c1=N  remaining binding (cell-free assay; competition with immobilised ligand; 1 µM): 83%
COc1cnc(Nc2cccc(S(N)(=O)=O)c2)nc1N1CCN(c2ccccc2)C(=O)C1  remaining binding (binding; competition with immobilised ligand; 1 µM): 61%
CC1CCCN1c1nccc(-c2cnn3ncccc23)n1 (stereo not shown)  remaining binding (binding; 1 µM): 100%
Cc1cc(-n2nc(Cc3cc(F)cc(C(F)(F)F)c3)nc2C)ccc1C(N)=O  remaining binding (cell-free assay; competition with immobilised ligand; 1 µM): 98%
C[C@H]1CCN(c2nccc(-c3cnn4ncccc34)n2)C1  remaining binding (binding; 1 µM): 78%
CC(=O)c1c(NS(C)(=O)=O)c2cc(-c3ccc(Cl)cc3)c(-c3ccc(Cl)cc3Cl)nc2n(C)c1=O  remaining binding (cell-free assay; competition with immobilised ligand; 1 µM): 77%
C[C@@H](c1ccc(-n2cnc3c(N)ncnc32)cc1)N1CCc2nn(C)c(Cc3ccccc3)c2C1=O  remaining binding (binding; competition with immobilised ligand; 0.1 µM): 69%
CCOC(=O)c1cc2cc(-c3cc(C(=O)NCc4ccc(C(=O)O)cc4)nn3C)ccc2[nH]1  remaining binding (cell-free assay; competition with immobilised ligand; 0.1 µM): 90%
FC(F)(F)Oc1cccc(-c2cnc3ccc(-c4ccncc4)nn23)c1  remaining binding (binding; competition with immobilised ligand; 5 µM): 85%
